# Compound activity deposited in PubChem by Broad Institute.
# E-selectin induc – induces E-selectin expression in human endothelial cells | P16581 | HUVEC E-selectin immunofluorescence imaging; normalized: neutral wells 0, TNF-alpha wells 100 | activation, % at 7.58 µM | 0.37% of 260,000 active | AID 686992;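 active = mean E-selectin-positive cell signal at least 10% of the positive control, reached in at least 60% of replicates, without over 20% cell loss; inconclusive = no rule given, readout overlaps actives, possibly toxicity-flagged; inactive = the rest, including those meeting only one limit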
#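 System: HUVEC, human umbilical vein endothelial cells; quantity: 3,000 cells/well; buffer or medium: EGM-2 medium, gelatin-coated wells; dosing: single-point compound dose; detection: immunofluorescence imaging; evaluation: % PE-positive cells; benchmarks: TNF-alpha, DMSO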
# SIRT5 inh – inhibitors of human sirtuin-5 desuccinylase. Q9NXA8. Purified SirT5, succinyl-peptide AMC, trypsin-coupled fluorescence. inhibition, % at 15 µM. 1.1% of 330,000 active. AID 652115; in the data active = inhibition above about 15%; inconclusive = no clear call, values can overlap the other calls
# Target sequence (Q9NXA8 whole entry, looked up): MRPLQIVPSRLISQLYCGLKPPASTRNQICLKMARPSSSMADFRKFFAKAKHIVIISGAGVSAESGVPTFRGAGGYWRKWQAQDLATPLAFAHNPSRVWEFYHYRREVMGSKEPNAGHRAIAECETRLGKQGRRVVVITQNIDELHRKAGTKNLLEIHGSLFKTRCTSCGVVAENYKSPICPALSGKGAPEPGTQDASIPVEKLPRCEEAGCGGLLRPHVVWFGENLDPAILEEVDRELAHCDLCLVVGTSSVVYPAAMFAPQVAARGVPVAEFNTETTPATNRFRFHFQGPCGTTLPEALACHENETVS
# DENV2 CPE rescue – DENV2-induced cell death inhibition. DENV2-infected cells, cytopathic effect rescue, plate reader. CPE inhibition, % at 9.99 µM. 1.7% of 350,000 active; in the data active = CPE inhibition above about 20%, passing the limit was not always enough; inconclusive = no clear call, values can overlap the other calls; tested in BHK-21 cells;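 note: 0% = median of neutral control wells and 100% = median of positive control wells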
# * marks the source's active call; other numbers are inactive results; ? = inconclusive; nt = no result shown. Sampled rows, rich in hits. Any-hit rate of the full collection: about 2.8%.
SMILES,E-selectin induc,SIRT5 inh,DENV2 CPE rescue
Cc1cccc([C@@H]2[C@@H]3C(=O)N(Cc4ccccc4)C(=O)[C@@H]3[C@]3(Cc4ccccc4)C(=O)N(c4ccc(C(F)(F)F)cc4)C(=O)N23)c1,-0.1,-2.1,102.4*
CNC[C@@H]1Oc2ncc(Br)cc2C(=O)N([C@@H](C)CO)C[C@@H]1C,0.0,-8.8,-2.2
Cc1cccc([C@@H]2[C@@H]3C(=O)N(Cc4ccccc4)C(=O)[C@@H]3[C@]3(Cc4ccccc4)C(=O)N(c4ccccc4)C(=O)N23)c1,0.1,-0.2,1.3
O=C(C[C@@H]1C[C@H]2c3cc(NC(=O)NC4CCCC4)ccc3O[C@H]2[C@@H](CO)O1)NC1CCCC1,-0.4,-1.7,15.9
Cn1cnc(S(=O)(=O)N2C[C@H](O)COC[C@@H]3O[C@@H](CC(=O)NCc4ccc(F)cc4)CC[C@H]32)c1,-0.1,0.2,1.4
COC(=O)[C@@]12CCCN1[C@H](c1ccc(SC3CCCCC3)cc1)[C@H]1C(=O)N(C)C(=O)[C@H]12,0.1,nt,27.9*
O=C(C[C@H]1CC[C@H]2[C@@H](COC[C@@H](O)CN2S(=O)(=O)c2ccccc2)O1)N[C@H]1CCN(Cc2ccccc2)C1,0.0,-5.2,?
O=C(C[C@H]1CC[C@H]2[C@@H](COC[C@@H](O)CN2Cc2ccccc2)O1)NCCCN1CCOCC1,-0.1,-1.3,-3.1
Cc1ccc(SCC(=O)NC2CC2)cc1,0.0,-1.9,-5.5
C[C@@H]1CCCCO[C@H](CN(C)S(=O)(=O)c2ccccc2)[C@@H](C)CN([C@@H](C)CO)C(=O)c2cc(NC(=O)c3ccncc3)ccc2O1,nt,2.0,82.7*
Cc1cnc(NC(=O)C2CC(=O)N(c3ccc4c(c3)OCCO4)C2)s1 (stereo unspecified),0.0,nt,-5.6
O=C1CN(S(=O)(=O)Cc2ccccc2)C[C@H]2[C@H](c3ccc(C#Cc4ccc(F)cc4)cc3)[C@@H](CO)N12,-0.8,6.9,37.5*
COc1ccc2c3c(n(C)c2c1)[C@@H](CO)N(C(=O)c1ccncc1)CC31CCN(S(C)(=O)=O)CC1,-0.3,-5.8,4.4
O=C1NC(Cc2ccc(O)cc2)c2nc3ccc(F)cc3c(=O)n2-c2cc3ccccc3cc21 (stereo unspecified),0.3,28.8*,1.0
COCC(=O)N1CCCCN2[C@H](CO)[C@H](c3ccc(-c4ccc(F)cc4)cc3)[C@@H]2C1,-0.2,-4.5,-8.1
COc1ccc(CN2CC3(CN(C(=O)C4CCOCC4)C3)c3c(n(C)c4cc(OC)ccc34)[C@@H]2CO)cc1,-0.2,nt,-6.8
COCC(=O)N1C[C@@H](C)[C@H](OC)CN(C)C(=O)c2ccc(NC(=O)c3cnccn3)cc2OC[C@@H]1C,-0.1,-2.9,6.4
C[C@@H]1CN([C@@H](C)CO)C(=O)c2cc(NC(=O)Nc3ccccc3)ccc2O[C@H]1CN(C)Cc1ccc(C(F)(F)F)cc1,0.4,2.9,21.4*
COc1ccc(NC(=O)N(C)C[C@@H]2OCCCC[C@@H](C)Oc3ccc(NS(=O)(=O)c4c(C)noc4C)cc3C(=O)N([C@H](C)CO)C[C@H]2C)cc1,0.3,nt,?
O=S(=O)(c1cccc(F)c1)N1CC[C@@H]2[C@H]1c1cc(-c3cccc(F)c3)ccc1N[C@@H]2CO,-0.9,nt,51.6*
Cc1cc(C(=O)c2ccccc2)cc(C)c1O,-0.1,nt,-1.4
CNC[C@H]1Oc2ccc(NS(=O)(=O)c3ccc(OC)cc3)cc2CC(=O)N([C@H](C)CO)C[C@H]1C,-4.6,nt,nt
CCS(=O)(=O)N1CCCCN2[C@H](CO)[C@H](c3ccc(-c4ccccc4F)cc3)[C@@H]2C1,-0.1,5.4,-8.2
CC(C)(C)OC(=O)NCc1ccc(CNC(=O)c2nc[nH]c2C(=O)NCc2ccc(CNC(=O)OC(C)(C)C)cc2)cc1,-0.3,16.0*,13.3
CCC(=O)Nc1ccc2c(c1)OC[C@H](C)N(C(C)=O)C[C@H](C)[C@@H](OC)CN(C)C2=O,-0.1,-5.7,0.6
SMILES,E-selectin induc,SIRT5 inh,DENV2 CPE rescue
CCOc1cccc(SCc2noc(C(=O)NCCOC)c2C(=O)O)c1,0.0,nt,6.4
COC(=O)c1ccc(N2C(c3cc(OC)cc(OC)c3)=Cc3ccc(OC)cc3C2CC(=O)c2ccco2)cc1 (stereo unspecified),-0.1,-3.2,31.1*
C[C@@H]1CCCCO[C@@H](CN(C)S(C)(=O)=O)[C@H](C)CN([C@@H](C)CO)C(=O)c2cc(NC(=O)c3ccncc3)ccc2O1,0.1,nt,-1.6
CC(=O)c1ccc(OC(C)C(=O)NC2CCCCC2C)cc1 (stereo unspecified),nt,-0.6,66.7*
C[C@@H]1CN([C@@H](C)CO)S(=O)(=O)c2ccc(C#CC(C)(C)O)cc2O[C@H]1CN(C)Cc1ccc(-c2ccccc2)cc1,-0.1,-1.5,-2.0
Cc1cnc(NC(=O)C2CC(=O)N(c3cccc(Cl)c3)C2)s1 (stereo unspecified),-0.3,0.8,32.7*
O=C(N[C@@H]1CC[C@H](CCNC(=O)C2CC2)O[C@H]1CO)c1ccncc1,-0.7,-0.7,3.6
O=C(Nc1ccccc1C(F)(F)F)C(O)(c1ccccc1)C1CCCCC1 (stereo unspecified),0.0,nt,49.6*
O=C(Nc1ccccc1F)N[C@H]1CC[C@H](CCNC(=O)C2CCC2)O[C@@H]1CO,0.7,3.4,19.6
CCCCCCCNC(=O)C1(CC2CC(c3ccccc3)=NO2)CCN(C(=O)OC(C)(C)C)CC1 (stereo unspecified),-0.1,16.6*,0.0
CC=Cc1ccc2n(c1=O)C[C@@H]1[C@@H](CO)[C@H](C(=O)NCCc3ccncc3)N(Cc3cncnc3)[C@H]21 (mixture of isomers),-0.2,0.7,2.8
N#C[C@@H]1[C@H](c2ccc(C#Cc3ccccc3F)cc2)[C@@H](CO)N1C(=O)C1CCCC1,0.3,3.2,-10.8
Cc1ccc(S(=O)(=O)c2cc(Nc3ccccc3)ccc2O)cc1,0.1,nt,?
N#CCSc1ccccc1NC(=O)CN1C(=O)C(=O)N(Cc2ccccc2)C1=O,0.0,nt,40.6*
C/C=C/c1ccc2c(c1)O[C@H](CN(C)C(=O)NC1CCCCC1)[C@@H](C)CN([C@@H](C)CO)S2(=O)=O,0.8,5.6,6.1
O=C(N[C@@H]1CC[C@@H](CC(=O)N2CCc3ccccc3C2)O[C@@H]1CO)C1CC1,0.1,0.5,1.8
C[C@@H]1CCCCO[C@@H](CN(C)CC2CCCCC2)[C@@H](C)CN([C@H](C)CO)C(=O)c2cc(NC(=O)CCC(F)(F)F)ccc2O1,0.6,nt,63.1*
COc1cccc(C(=O)Nc2ccc3c(c2)OC[C@@H](C)N(CC2CC2)C[C@H](C)[C@@H](OC)CN(C)C3=O)c1,-0.3,-0.9,-12.0
c1csc(-c2ccn[nH]2)c1,nt,-2.9,1.7
COc1cccc(NC(=O)N(C)C[C@@H]2Oc3cc(-c4ccccc4F)ccc3S(=O)(=O)N([C@H](C)CO)C[C@@H]2C)c1,nt,17.0*,?
COc1ccc(-c2cnc3c(c2)C(=O)N([C@H](C)CO)C[C@H](C)[C@H](CN(C)S(=O)(=O)c2ccc(C#N)cc2)O3)cc1,-0.1,5.2,-12.9
CCOc1ccc(/C=N/O)cc1,0.0,nt,nt
C[C@@H]1CN([C@@H](C)CO)C(=O)c2cccc(NS(=O)(=O)c3cn(C)cn3)c2O[C@@H]1CN(C)Cc1ccc(C(F)(F)F)cc1,-14.1,0.6,21.9*
C[C@@H]1CCCCO[C@@H](CN(C)C(=O)CCC(F)(F)F)[C@H](C)CN([C@@H](C)CO)C(=O)c2cc(NS(=O)(=O)c3ccccc3)ccc2O1,0.0,1.3,11.9
